A short description of experiment [1]: Cytotoxicity against human NCI-H1975 cells harboring EGFR T790M mutant assessed as decrease in cell viability after 72 hrs by MTT assay. It is filed as functional, cell-based. To be noted: NCI-H1975, 72 h. For orientation: Tetrazolium dyes change colour on reduction, which living cells bring about.
The target of experiment [2] is Katanin p60 ATPase-containing subunit A1 (Homo sapiens) (UniProt O75449). As to the kind of experiment: Induction of katanin p60 subunit-mediated microtubule fragmentation in human NCI-H1975 cells assessed as alpha-tubulin level in soluble form at 300 nM after 12 hrs by gel filtration chromatography/immunoblot analysis. It is filed as cell-based. A digest of the protocol:
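H1975 cells treated with 300 nM or vehicle for 12 h; soluble extracts made in IP lysis buffer. Run on a Toyopearl HW-65F gel filtration column equilibrated in IP lysis buffer, collecting 0.5 mL fractions. Fractions separated by 10% SDS–PAGE and α-tubulin detected by immunoblot.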

The target is the same in experiment [3]. In words: Induction of katanin p60 subunit-mediated microtubule fragmentation in human NCI-H1975 cells at 300 nM after 12 hrs by DAPI staining based confocal laser microscopy. It is filed as cell-based. A digest of the protocol: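 H1975 cells treated 12 h, fixed in 3.7% cold paraformaldehyde and permeabilized with 0.1% Triton X-100. Stained with anti-α-tubulin at 37 °C for 1 h, then FITC secondary (1:100) at 37 °C for 1 h. Mounted with DAPI and imaged by confocal microscopy.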

Experiment [4] has the same target. In words: Induction of katanin p60 subunit-mediated microtubule fragmentation in human NCI-H1975 cells assessed as alpha-tubulin level in soluble form at 300 nM after 1 hr by immunoblot analysis (reference value: 37%). It is filed as cell-based.
For experiment [5] the target is unchanged. In words: Induction of katanin p60 subunit-mediated JNK signaling pathway activation in human NCI-H1975 cells assessed as increase in c-Jun phosphorylation at S63 residues at 300 nM after 9 hrs by phospho-kinase antibody array method. It is filed as cell-based. A digest of the protocol: (§1)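 H1975 cells seeded overnight, exposed to 300 nM for 9 h; DMSO-treated cells as controls. Lysates rocked 30 min at 4 °C and spun at 14,000×g for 30 min. Equal BCA-quantified protein applied to a human phospho-kinase antibody array; spot density measured by densitometry.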

The target is the same in experiment [6]. As to the kind of experiment: Induction of katanin p60 subunit-mediated JNK signaling pathway activation assessed as increase in phosphorylation level at T183/Y185 residues in human NCI-H1975 cells at 300 nM after 6 to 12 hrs by immunoblot analysis. The format is cell-based. A digest of the protocol: (§2)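 H1975 cells treated with 300 nM for 6 h and 12 h, lysed, and phospho-JNK and phospho-c-Jun detected by immunoblot with ECL. Three independent experiments.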
A general note: Immunoblotting shows a protein as a band on a membrane.

For experiment [7] the target is unchanged. As to the kind of experiment: Induction of katanin p60 subunit-mediated microtubule fragmentation in human NCI-H1975 cells assessed as alpha-tubulin level in polymer form at 600 nM after 1 hr by immunoblot analysis (reference value: 63%). The format is cell-based.
Experiment [8] has the same target. As to the kind of experiment: Induction of katanin p60 subunit-mediated JNK signaling pathway activation assessed as increase in c-Jun phosphorylation level at S63 residues in human NCI-H1975 cells at 300 nM after 6 to 12 hrs by immunoblot analysis. It is filed as cell-based. A digest of the protocol: as §2
Experiment [9] has the same target. As to the kind of experiment: Induction of katanin p60 subunit-mediated microtubule fragmentation in human NCI-H1975 cells assessed as alpha-tubulin level in soluble form at 600 nM after 1 hr by immunoblot analysis (reference value: 37%). The format is cell-based.
Experiment [10] shares this target. As to the kind of experiment: Induction of katanin p60 subunit-mediated microtubule fragmentation in human NCI-H1975 cells assessed as alpha-tubulin level in polymer form at 300 nM after 1 hr by immunoblot analysis (reference value: 63%). It is filed as cell-based.
Experiment [11] has the same target. As to the kind of experiment: Induction of katanin p60 subunit-mediated JNK signaling pathway activation in human NCI-H1975 cells assessed as increase in JNK phosphorylation at T183/Y185 and T221/Y223 residues at 300 nM after 9 hrs by phospho-kinase antibody array method. It is filed as cell-based. A digest of the protocol:
as §1

The target in experiment [12] is Katanin p80 WD40 repeat-containing subunit B1 (Homo sapiens) (UniProt Q9BVA0). In words: Binding affinity to katanin p80 subunit in human NCI-H1975 cell lysate using biotin-labeled compound preincubated for 24 hrs followed by streptavidin-conjugated beads addition measured after 2 hrs by immunoblot analysis. The format is cell-free. A digest of the protocol: (§3)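 H1975 lysate incubated 24 h with biotinylated probe or with a purine-free linker as control. Bound proteins detected by immunoblot; three independent experiments.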

Experiment [13] addresses Katanin p60 ATPase-containing subunit A1 (Homo sapiens) (UniProt O75449). As to the kind of experiment: Binding affinity to katanin p60 subunit in human NCI-H1975 cell lysate using biotin-labeled compound preincubated for 24 hrs followed by streptavidin-conjugated beads addition measured after 2 hrs by immunoblot analysis. It is filed as cell-free. A digest of the protocol:
as §3

Activity calls are given as the source filed them. The calls are words filed in the database; no cut-off is given here.

As a reminder, the IC50 is the concentration that inhibits the measured activity by half.

Katanin p60 ATPase-containing subunit A1 (Homo sapiens), sequence (O75449 whole entry, the tested form may be a part): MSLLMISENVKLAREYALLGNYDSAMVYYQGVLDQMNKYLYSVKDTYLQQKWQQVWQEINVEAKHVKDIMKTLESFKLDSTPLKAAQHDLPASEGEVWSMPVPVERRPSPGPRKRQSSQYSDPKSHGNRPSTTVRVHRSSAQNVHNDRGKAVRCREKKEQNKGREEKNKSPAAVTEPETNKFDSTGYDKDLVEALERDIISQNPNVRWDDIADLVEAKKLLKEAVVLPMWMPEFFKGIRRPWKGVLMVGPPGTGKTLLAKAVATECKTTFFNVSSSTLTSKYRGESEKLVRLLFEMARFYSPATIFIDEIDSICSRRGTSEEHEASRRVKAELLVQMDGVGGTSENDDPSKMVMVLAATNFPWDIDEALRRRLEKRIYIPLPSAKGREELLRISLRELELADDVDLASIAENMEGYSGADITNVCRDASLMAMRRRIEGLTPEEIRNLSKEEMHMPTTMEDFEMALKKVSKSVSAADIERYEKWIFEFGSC
Katanin p80 WD40 repeat-containing subunit B1 (Homo sapiens), sequence (Q9BVA0 whole entry): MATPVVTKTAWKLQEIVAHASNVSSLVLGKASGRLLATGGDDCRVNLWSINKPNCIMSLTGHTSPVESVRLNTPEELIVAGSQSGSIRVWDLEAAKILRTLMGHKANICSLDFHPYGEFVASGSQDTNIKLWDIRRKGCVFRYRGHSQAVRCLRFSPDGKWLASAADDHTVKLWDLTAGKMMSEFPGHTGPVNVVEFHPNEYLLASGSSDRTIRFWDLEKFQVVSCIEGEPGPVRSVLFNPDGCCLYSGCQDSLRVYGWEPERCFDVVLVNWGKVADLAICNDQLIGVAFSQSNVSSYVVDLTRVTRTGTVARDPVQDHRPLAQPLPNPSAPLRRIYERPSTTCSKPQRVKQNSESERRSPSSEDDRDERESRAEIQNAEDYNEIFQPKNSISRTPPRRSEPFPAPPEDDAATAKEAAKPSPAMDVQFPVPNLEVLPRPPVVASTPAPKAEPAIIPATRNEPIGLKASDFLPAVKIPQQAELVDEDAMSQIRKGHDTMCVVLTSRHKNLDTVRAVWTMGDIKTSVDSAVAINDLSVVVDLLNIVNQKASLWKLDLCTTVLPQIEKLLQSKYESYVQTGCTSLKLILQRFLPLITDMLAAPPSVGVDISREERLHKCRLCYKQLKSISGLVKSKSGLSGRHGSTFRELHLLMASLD

For `CCCCCCOc1ccc(-c2nc(C(N)=O)c3[nH]c(=O)n(-c4ccccc4OC)c3n2)cc1`, in experiment [1], the IC50 was greater than 5 µM.
As for `CCOc1ccc(-c2nc(C(N)=O)c3[nH]c(=O)n(-c4ccccc4OC)c3n2)cc1`, the result in experiment [2], in experiment [3], in experiment [5], in experiment [6], in experiment [8] and in experiment [11] was Active. Moreover, the Activity was 68% in [4], 25% in [7], 75% in experiment [9] and 32% in [10].
For `COC(=O)c1cccc(-n2c(=O)[nH]c3c(C(N)=O)nc(-c4ccc(-c5ccccc5)cc4)nc32)c1`, in experiment [1], the IC50 is greater than 20 µM.
On the same count and under the same terms, the value for `CCCCOc1ccc(-c2nc(C(N)=O)c3[nH]c(=O)n(-c4ccccc4OC)c3n2)cc1` was 4.66 µM; that for `CCOc1ccc(-c2nc(C(N)=O)c3[nH]c(=O)n(-c4cccc(C(=O)NCCCCCNC(=O)OC(C)(C)C)c4)c3n2)cc1` was greater than 10 µM; that for `CCOc1ccc(-c2nc(C(N)=O)c3[nH]c(=O)n(-c4cccc(C(=O)O)c4)c3n2)cc1` was 7.91 µM.
On to `CCOc1ccc(-c2nc(C(N)=O)c3[nH]c(=O)n(-c4cccc(C(=O)NCCCCCNC(=O)CCCC[C@@H]5SC[C@@H]6NC(=O)N[C@@H]65)c4)c3n2)cc1`, for which the outcome in experiment [12] and in experiment [13] was Active. Also, the IC50 in experiment [1] was determined as 26.3 µM.

(Values after ChEMBL document CHEMBL3860040, “Purine-Type Compounds Induce Microtubule Fragmentation and Lung Cancer Cell Death through Interaction with Katanin” (J Med Chem, 2016).)
